Assays:
[1] = molecular target: D(1A) dopamine receptor (Homo sapiens, UniProt P21728); test: Inhibitory activity against dopamine D1
[2] = molecular target: T1, Sodium-dependent serotonin transporter (Homo sapiens, UniProt P31645); test: Inhibition of [3H] serotonin uptake into human SERT expressed in HEK293 cells; type: functional, cell-based
Outline: (§1)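 Confluent HEK293 cells expressing hDAT or hSERT, scraped into Krebs-HEPES. Preincubated 10 min at 25°C with compound (0.1% DMSO final). Uptake started with [3H]dopamine or [3H]serotonin (20 nM final) and stopped after 10 min by filtration on PEI-soaked GF/C filters. Non-specific uptake: 5 µM mazindol (DAT) or 5 µM imipramine (SERT). IC50 from triplicate 6-concentration curves, 2–3 independent determinations.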

[3] = molecular target: D(2) dopamine receptor (Homo sapiens, UniProt P14416); test: Inhibitory activity against dopamine D2
D(2) dopamine receptor, sequence (P14416 whole entry): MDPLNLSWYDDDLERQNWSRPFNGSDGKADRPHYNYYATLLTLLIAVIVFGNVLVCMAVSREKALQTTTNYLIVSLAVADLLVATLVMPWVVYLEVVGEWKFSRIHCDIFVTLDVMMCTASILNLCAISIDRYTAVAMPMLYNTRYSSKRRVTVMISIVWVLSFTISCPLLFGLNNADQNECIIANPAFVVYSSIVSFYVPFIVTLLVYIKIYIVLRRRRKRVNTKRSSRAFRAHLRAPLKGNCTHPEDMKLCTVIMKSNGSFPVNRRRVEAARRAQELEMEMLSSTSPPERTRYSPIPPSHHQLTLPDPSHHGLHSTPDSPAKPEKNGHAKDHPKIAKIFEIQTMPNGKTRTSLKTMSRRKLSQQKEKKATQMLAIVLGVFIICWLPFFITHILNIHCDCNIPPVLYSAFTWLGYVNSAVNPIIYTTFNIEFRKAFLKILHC

[4] = molecular target: 5-hydroxytryptamine receptor 1B (Homo sapiens, UniProt P28222); test: Inhibitory activity against 5HT1B
5-hydroxytryptamine receptor 1B, sequence (P28222 whole entry): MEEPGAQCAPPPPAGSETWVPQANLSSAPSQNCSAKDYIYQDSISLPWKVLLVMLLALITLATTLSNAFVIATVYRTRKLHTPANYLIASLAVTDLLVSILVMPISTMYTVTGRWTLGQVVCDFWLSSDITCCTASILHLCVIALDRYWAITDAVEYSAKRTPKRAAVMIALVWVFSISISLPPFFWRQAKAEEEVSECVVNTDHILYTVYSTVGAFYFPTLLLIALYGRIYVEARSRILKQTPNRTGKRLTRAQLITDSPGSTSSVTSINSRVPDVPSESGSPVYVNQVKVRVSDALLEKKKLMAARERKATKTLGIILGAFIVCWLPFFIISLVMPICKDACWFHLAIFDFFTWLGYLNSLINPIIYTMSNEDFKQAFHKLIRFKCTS

[5] = molecular target: T2, Sodium-dependent noradrenaline transporter (Homo sapiens, UniProt P23975); test: Displacement of [125I]RTI-55 from human NET expressed in HEK293 cells; type: cell-based
T2 sequence (P23975 whole entry): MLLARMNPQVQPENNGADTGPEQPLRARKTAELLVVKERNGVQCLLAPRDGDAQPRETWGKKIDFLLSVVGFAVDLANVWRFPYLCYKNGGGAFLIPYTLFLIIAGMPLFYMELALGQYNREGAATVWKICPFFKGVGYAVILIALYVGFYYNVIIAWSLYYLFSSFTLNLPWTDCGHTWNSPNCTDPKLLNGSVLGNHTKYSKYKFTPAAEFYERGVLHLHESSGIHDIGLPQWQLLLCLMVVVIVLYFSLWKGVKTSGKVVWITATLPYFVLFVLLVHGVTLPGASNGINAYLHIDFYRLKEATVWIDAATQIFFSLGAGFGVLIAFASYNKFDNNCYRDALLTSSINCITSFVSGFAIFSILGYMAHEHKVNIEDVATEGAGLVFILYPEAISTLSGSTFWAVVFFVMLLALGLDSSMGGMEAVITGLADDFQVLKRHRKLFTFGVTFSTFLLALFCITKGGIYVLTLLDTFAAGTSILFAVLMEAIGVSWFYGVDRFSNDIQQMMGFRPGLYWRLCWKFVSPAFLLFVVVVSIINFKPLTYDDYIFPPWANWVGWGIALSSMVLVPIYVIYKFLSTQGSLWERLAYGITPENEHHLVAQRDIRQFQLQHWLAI

[6] = molecular target: T3, 5-hydroxytryptamine receptor 2C (Homo sapiens, UniProt P28335); test: Inhibitory activity against 5HT1C
T3 sequence (P28335 whole entry): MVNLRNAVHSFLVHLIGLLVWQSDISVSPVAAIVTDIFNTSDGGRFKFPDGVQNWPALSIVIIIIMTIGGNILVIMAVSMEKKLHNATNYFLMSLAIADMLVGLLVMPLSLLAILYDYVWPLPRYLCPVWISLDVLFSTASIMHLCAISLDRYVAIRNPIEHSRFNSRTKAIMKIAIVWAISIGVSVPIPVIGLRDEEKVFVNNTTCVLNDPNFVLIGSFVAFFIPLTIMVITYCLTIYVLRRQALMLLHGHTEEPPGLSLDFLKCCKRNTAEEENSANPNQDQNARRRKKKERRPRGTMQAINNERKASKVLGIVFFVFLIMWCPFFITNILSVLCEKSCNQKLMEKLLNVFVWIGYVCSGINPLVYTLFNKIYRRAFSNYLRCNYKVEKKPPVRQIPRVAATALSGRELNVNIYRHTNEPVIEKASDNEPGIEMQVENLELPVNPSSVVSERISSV

[7] = molecular target: T4, 5-hydroxytryptamine receptor 1A (Homo sapiens, UniProt P08908); test: Inhibitory activity against 5HT1A
T4 sequence (P08908 whole entry): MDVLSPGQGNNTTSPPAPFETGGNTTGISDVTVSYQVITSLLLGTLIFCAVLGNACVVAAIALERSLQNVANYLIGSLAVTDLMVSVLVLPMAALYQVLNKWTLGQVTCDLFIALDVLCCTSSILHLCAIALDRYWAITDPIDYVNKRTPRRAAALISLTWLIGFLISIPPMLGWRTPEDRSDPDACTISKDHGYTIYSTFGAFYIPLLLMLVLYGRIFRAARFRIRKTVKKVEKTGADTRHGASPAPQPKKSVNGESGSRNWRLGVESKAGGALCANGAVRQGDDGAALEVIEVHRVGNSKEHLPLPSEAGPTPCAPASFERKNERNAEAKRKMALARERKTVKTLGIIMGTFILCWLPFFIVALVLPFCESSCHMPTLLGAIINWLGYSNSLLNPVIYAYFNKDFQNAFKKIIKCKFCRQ

[8] = molecular target: T2, Sodium-dependent noradrenaline transporter; test: Inhibition of [3H] norepinephrine uptake into human NET expressed in HEK293 cells; type: functional, cell-based
[9] = molecular target: T1, Sodium-dependent serotonin transporter; test: Displacement of [125I]RTI-55 from human SERT expressed in HEK293 cells; type: cell-based
Outline: (§2)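 Membranes from HEK293 cells expressing hDAT or hSERT, grown to 80% confluence, lysed in 2 mM HEPES/1 mM EDTA, spun and resuspended in 0.32 M sucrose. About 10–15 µg protein preincubated 10 min with compound in Krebs-HEPES pH 7.4 (0.1% DMSO final). Filtered on GF/C. Non-specific binding: 5 µM mazindol (DAT) or 5 µM imipramine (SERT). Duplicates, 2–3 experiments, IC50 converted to Ki by Cheng-Prusoff.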

[10] = molecular target: T5, Sodium-dependent dopamine transporter (Homo sapiens, UniProt Q01959); test: Inhibition of [3H] dopamine uptake into human DAT expressed in HEK293 cells; type: functional, cell-based; outline: as §1
T5 sequence (Q01959 whole entry): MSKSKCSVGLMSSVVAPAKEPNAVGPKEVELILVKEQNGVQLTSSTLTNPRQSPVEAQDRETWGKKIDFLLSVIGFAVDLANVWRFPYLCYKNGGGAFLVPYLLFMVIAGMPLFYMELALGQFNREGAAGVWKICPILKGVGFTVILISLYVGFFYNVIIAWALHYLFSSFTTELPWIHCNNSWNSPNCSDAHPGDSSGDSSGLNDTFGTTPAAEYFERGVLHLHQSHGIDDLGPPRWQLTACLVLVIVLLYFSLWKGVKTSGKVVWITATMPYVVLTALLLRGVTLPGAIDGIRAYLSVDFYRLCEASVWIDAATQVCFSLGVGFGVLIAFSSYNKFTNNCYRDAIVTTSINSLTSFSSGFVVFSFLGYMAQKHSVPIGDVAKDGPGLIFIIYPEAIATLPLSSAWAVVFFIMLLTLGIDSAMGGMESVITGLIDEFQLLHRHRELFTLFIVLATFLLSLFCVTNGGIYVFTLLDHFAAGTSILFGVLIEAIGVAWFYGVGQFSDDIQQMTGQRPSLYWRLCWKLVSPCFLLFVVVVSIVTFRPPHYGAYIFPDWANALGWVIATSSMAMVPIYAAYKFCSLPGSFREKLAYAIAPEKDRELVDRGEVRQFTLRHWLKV

[11] = molecular target: T5, Sodium-dependent dopamine transporter; test: Displacement of [125I]RTI-55 from human DAT expressed in HEK293 cells; type: cell-based; outline: as §2
[12] = molecular target: D(3) dopamine receptor (Homo sapiens, UniProt P35462); test: Inhibitory activity against dopamine D3
D(3) dopamine receptor, sequence (P35462 whole entry): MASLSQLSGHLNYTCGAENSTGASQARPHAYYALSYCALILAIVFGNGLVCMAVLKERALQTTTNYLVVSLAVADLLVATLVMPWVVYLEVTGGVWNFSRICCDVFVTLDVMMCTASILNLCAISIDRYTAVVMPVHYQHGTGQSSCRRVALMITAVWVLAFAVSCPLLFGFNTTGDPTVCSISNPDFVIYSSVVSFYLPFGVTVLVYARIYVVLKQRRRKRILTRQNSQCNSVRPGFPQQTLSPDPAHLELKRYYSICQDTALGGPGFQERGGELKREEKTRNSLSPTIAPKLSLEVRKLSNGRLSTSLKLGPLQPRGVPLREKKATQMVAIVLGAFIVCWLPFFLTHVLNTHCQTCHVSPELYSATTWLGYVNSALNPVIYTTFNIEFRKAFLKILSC

D(1A) dopamine receptor, sequence (P21728 whole entry): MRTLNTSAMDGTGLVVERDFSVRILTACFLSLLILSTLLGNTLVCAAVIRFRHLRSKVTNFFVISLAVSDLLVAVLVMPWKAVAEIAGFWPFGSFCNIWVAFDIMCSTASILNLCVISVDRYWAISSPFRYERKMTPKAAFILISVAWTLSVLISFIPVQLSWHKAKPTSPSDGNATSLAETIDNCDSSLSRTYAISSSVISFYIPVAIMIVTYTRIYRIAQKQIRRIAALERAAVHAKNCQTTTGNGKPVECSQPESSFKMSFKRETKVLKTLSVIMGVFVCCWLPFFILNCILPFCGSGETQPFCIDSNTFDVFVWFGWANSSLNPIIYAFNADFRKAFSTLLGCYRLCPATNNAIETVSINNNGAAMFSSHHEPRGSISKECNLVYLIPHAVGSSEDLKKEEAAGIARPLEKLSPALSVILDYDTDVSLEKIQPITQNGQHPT
T1 sequence (P31645 whole entry): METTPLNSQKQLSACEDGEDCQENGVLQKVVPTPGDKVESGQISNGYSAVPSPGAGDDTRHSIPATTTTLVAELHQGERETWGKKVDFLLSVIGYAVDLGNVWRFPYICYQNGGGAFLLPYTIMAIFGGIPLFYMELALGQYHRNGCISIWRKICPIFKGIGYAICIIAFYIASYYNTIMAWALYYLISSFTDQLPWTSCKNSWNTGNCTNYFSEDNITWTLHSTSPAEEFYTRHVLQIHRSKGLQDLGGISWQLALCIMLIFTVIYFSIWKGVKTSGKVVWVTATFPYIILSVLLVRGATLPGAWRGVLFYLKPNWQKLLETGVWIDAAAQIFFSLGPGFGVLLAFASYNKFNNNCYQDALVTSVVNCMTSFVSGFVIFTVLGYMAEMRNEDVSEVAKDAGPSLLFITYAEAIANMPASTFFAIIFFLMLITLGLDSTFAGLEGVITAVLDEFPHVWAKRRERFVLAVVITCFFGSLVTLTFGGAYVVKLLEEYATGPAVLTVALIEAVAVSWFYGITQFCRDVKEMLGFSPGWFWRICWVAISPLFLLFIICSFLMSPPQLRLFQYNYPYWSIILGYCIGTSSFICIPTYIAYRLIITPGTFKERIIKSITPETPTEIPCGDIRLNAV

Structure (SMILES) | IC50 [1] | IC50 [2] | IC50 [3] | IC50 [4] | Ki [5] | IC50 [6] | IC50 [7] | IC50 [8] | Ki [9] | IC50 [10] | Ki [11] | IC50 [12]
CCCC(C(=O)c1ccc(Br)cc1)N1CCCC1 (configuration not stated) | > 10 µM | 1050 nM | > 10 µM | > 10 µM | 386 nM | > 10 µM | > 10 µM | 83 nM | 0.83 µM | 39.5 nM | 51 nM | > 10 µM
CCCC(C(=O)c1ccc(-c2cccs2)cc1)N1CCCC1 (configuration not stated) | > 10 µM | 1960 nM | > 10 µM | > 10 µM | 370 nM | > 10 µM | > 10 µM | 263 nM | 3.32 µM | 539 nM | 460 nM | > 10 µM
CCCC(C(=O)c1ccc2ccccc2c1)N1CCCC1 (configuration not stated) | > 10 µM | 46 nM | > 10 µM | > 10 µM | 136 nM | > 10 µM | > 10 µM | 11.7 nM | 0.0331 µM | 40 nM | 20.1 nM | > 10 µM
CCC(CC(=O)c1ccc(Cl)c(Cl)c1)N1CCCC1 (configuration not stated) | > 10 µM | 1780 nM | > 10 µM | > 10 µM | > 10000 nM | > 10 µM | > 10 µM | – | 3.9 µM | > 10000 nM | 8440 nM | > 10 µM
CCC[C@@H](C(=O)c1ccc(C)cc1)N1CCCC1 | > 10 µM | 1070 nM | > 10 µM | > 10 µM | 109 nM | > 10 µM | > 10 µM | 11.3 nM | 2.22 µM | 16.3 nM | 18.1 nM | > 10 µM
CCCC(C(=O)c1ccccc1C)N1CCCC1 (configuration not stated) | > 10 µM | 2020 nM | > 10 µM | > 10 µM | 425 nM | > 10 µM | > 10 µM | 19.7 nM | 3.72 µM | 63 nM | 59.7 nM | > 10 µM
CCCC(C(=O)c1ccc(C(F)(F)F)cc1)N1CCCC1 (configuration not stated) | > 10 µM | 1030 nM | > 10 µM | > 10 µM | > 10000 nM | > 10 µM | > 10 µM | – | 0.959 µM | – | > 10000 nM | > 10 µM
CCCC(C(=O)c1ccc(O)cc1)N1CCCC1 (configuration not stated) | > 10 µM | – | > 10 µM | > 10 µM | 1290 nM | > 10 µM | > 10 µM | 86.7 nM | > 10 µM | 49.7 nM | 125 nM | > 10 µM
CCCC(C(=O)c1ccc(NC(C)=O)cc1)N1CCCC1 (configuration not stated) | > 10 µM | – | > 10 µM | > 10 µM | 4000 nM | > 10 µM | > 10 µM | 317 nM | > 10 µM | 67.9 nM | 30.2 nM | > 10 µM
CCCC(C(=O)c1cccc(C)c1)N1CCCC1 (configuration not stated) | > 10 µM | – | > 10 µM | > 10 µM | 216 nM | > 10 µM | > 10 µM | 9.4 nM | 5.9 µM | 62.9 nM | 51 nM | > 10 µM
C=CCC(C(=O)c1ccc(Cl)c(Cl)c1)N1CCCC1 (configuration not stated) | – | 440 nM | – | – | 509 nM | – | – | 24.9 nM | 1.06 µM | 18.3 nM | 39.9 nM | –
CCC(CC(=O)c1ccc(C)cc1)N1CCCC1 (configuration not stated) | > 10 µM | – | > 10 µM | > 10 µM | > 10000 nM | > 10 µM | > 10 µM | – | > 10 µM | – | > 10000 nM | > 10 µM
CCCC(C(=O)c1ccc(OC)cc1)N1CCCC1 (configuration not stated) | > 10 µM | 2430 nM | > 10 µM | > 10 µM | 2600 nM | > 10 µM | > 10 µM | 235 nM | 4.08 µM | 283 nM | 329 nM | > 10 µM
CCCC(C(=O)c1ccc(Cl)c(Cl)c1)N1CCCC1 (configuration not stated) | – | 600 nM | – | – | 37.8 nM | – | – | 21 nM | 0.199 µM | 43 nM | 11.5 nM | –
